Here are results for one molecule from paper PMC6282775 (Journal of Clinical Pharmacology, 2018).

Data set [1] is described as follows: Safety evaluations in the clinical study. In kind it is in vivo, human. A digest of the protocol:
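Open-label, multicenter, parallel-group study in healthy subjects and subjects with moderate (Child-Pugh B) or severe (Child-Pugh C) hepatic impairment. Subjects fasted at least 10 h, then took one oral 300-mg capsule dose of test compound with water 30 min after starting a standard meal. No food for 4 h. Adverse events, vital signs, clinical laboratory tests and ECGs were recorded, with follow-up 7–10 days after dosing.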

The nature of data set [2]: Clinical hepatic impairment study: total plasma PK of alectinib and M4. In kind it is in vivo, human. To be noted: single 300-mg dose of alectinib.
The nature of data set [3]: Unbound fraction. In kind it is in vivo, human. Particulars: for fraction unbound: human, plasma, oral, 300 mg, median value of individual mean fu%, plasma 6 and 12 hours postdose; for GMR of unbound AUC0‐∞ / GMR of unbound Cmax: single 300-mg dose of alectinib. Put shortly: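 Single oral 300 mg dose given 30 min after the start of a standard ~514 kcal meal, after a ≥10 h fast. Plasma taken 6 and 12 h postdose was dialyzed in triplicate, and plasma and buffer were analysed by LC-MS/MS. Samples were spiked if levels were too low. fu% = unbound/total ×100, geometric mean of triplicates (outlier dropped if CV >45.0%). GMRs from ANOVA of log Cmax and AUC0‐∞, with matched controls as a random effect.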

Data set [4] deals with plasma proteins. To be noted: cited from earlier work.
Data set [5] relates to CYP3A. To be noted: cited from earlier work.
Where [6] appears, read: moderate hepatic impairment/matched healthy subjects.
Where [7] appears, read: severe hepatic impairment/matched healthy subjects.

In general, fraction unbound refers to the share of the substance not bound to proteins or other matrix. A higher fraction unbound goes with weak binding.

For the molecule `CCc1cc2c(cc1N1CCC(N3CCOCC3)CC1)C(C)(C)c1[nH]c3cc(C#N)ccc3c1C2=O` [Alectinib], the “changes in vital signs, laboratory values, or electrocardiogram measurements” value in data set [1] (single oral 300 mg, during the study) is “No clinically significant changes”. In addition, in data set [1] (single oral dose of 300 mg, healthy subjects and subjects with moderate or severe hepatic impairment), the tolerability result is “well tolerated”. The “GMR of total AUC0‐∞” value in data set [2] (setting [6]) was 160%; in data set [2] (setting [7]) it was 220%. The “GMR of total Cmax” value in data set [2] (setting [6]) is listed as 128%; in data set [2] (setting [7]), 100%. The fraction unbound in data set [3] (healthy subjects matched for moderate) worked out at 0.00206; in data set [3] (healthy subjects matched for severe), 0.0014; in data set [3] (moderate hepatic impairment) it was 0.00229; in data set [3] (severe hepatic impairment), 0.00179. The “GMR of unbound AUC0‐∞” value in data set [3] (setting [6]) was found to be 186%; in data set [3] (setting [7]), 285%. In addition, the figures for the “GMR of unbound Cmax” value in data set [3] (setting [6]) and in data set [3] (setting [7]) were 148% and 130%, respectively. Moreover, the “protein binding in vitro” value in data set [4] is at least 99%. Moreover, the “increase in exposure on coadministration of a potent CYP3A inhibitor” value in data set [5] is 75%.
